High-throughput results deposited in PubChem BioAssay by several laboratories.
Yeast superoxide: caloric restriction mimetics inhibiting age-related superoxide in yeast. S. cerevisiae aged cells, superoxide DHE fluorescence; stronger effect = lower value. superoxide response (% of plate mean), % at 10 µM. 0.18% of 330,000 active. AID 2690;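 active = superoxide response under a set limit, about three screen SD below normal, cut at about 65% in these data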;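 also: yeast aged for seven days with compound at 30 °C before DHE staining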
IDE cell inh: inhibitors of human insulin-degrading enzyme in cells. P14735. HEK cells, FAbetaB cleavage, fluorescence polarization. inhibition, % at 5.59 µM. 0.41% of 320,000 active. AID 434962;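 active = percent inhibition above the average of all tested compounds plus 3 SD, set per screening campaign, cut at about 16% in these data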;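 also: IDE supplied by intact live HEK cells; FP after avidin binding of uncleaved biotin substrate so inhibition keeps polarization high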
Tb MetRS inh: blocks T. brucei methionyl-tRNA synthetase activity; purified T. brucei MetRS, ATP depletion, Kinase-Glo luminescence; inhibition, % at 11.9 µM; 0.4% of 360,000 active; AID 624268;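 active = inhibition above a per-plate cutoff of the control wells' mean inhibition plus 3 SD, cut at about 5.5% in these data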
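Test system: purified T. brucei MetRS enzyme. Also added: ATP, methionine and E. coli bulk tRNA substrates. Compound: 11.9 µM single point. Schedule: 15 min enzyme-compound preincubation, 2 h reaction, 10 min detection, 25 °C. Signal: luciferase luminescence of residual ATP, Kinase-Glo. Evaluation: percent inhibition versus plate control medians. Controls: DMSO wells, low control.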
IDE act: boosts human insulin-degrading enzyme activity in HEK cells; FAbeta-B cleavage, fluorescence polarization; 0% vehicle, 100% cell-free pure enzyme wells; activation, % at 5.96 µM; 0.073% of 340,000 active; AID 493087;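 active = activation above the mean of all tested compounds plus 3 SD, set per screening campaign, cut at about 17% in these data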
Efflux pump inh: inhibitors of Candida antifungal efflux pumps expressed in yeast. S. cerevisiae Candida pump triplex, Nile Red efflux. inhibition, % at 10 µM. 0.44% of 330,000 active;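 active = plate passing quality check with inhibition over a set limit, or well fluorescence over plate mean plus 4 SD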;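 also: Nile Red retained in pooled yeast measured as flow cytometry median fluorescence; higher means more Nile Red kept so more efflux inhibition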
HDAC3 inh: inhibitors of human histone deacetylase 3; recombinant HDAC3, fluorogenic peptide/trypsin coupled, fluorescence; O15379; 0.15% of 320,000 active; AID 2718; inhibition, % at 8.3 µM; in the data active = inhibition above about 26%, passing the limit was not always enough
Target sequence (O15379 whole entry, looked up): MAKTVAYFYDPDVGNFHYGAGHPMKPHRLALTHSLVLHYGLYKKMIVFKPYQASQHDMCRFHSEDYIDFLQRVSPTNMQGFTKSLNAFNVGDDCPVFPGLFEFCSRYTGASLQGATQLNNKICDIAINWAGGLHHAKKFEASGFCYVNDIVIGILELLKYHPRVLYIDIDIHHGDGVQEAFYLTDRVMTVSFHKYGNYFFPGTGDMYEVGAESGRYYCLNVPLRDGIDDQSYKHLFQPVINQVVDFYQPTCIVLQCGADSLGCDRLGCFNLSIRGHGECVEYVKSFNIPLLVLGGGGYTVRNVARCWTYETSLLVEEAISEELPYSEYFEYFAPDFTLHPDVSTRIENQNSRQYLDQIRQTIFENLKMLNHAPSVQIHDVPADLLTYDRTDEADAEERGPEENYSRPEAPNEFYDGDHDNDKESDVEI
IDE cell inh cf: confirmation of human insulin-degrading enzyme inhibitors in cells. inhibition, % at 5.59 µM. HEK cells, FAbetaB cleavage, fluorescence polarization. shares compounds with IDE cell inh. 51% of 1,200 active;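 active = mean inhibition across triplicate wells above the cutoff set by the earlier primary insulin-degrading enzyme screen, cut at about 16% in these data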
HEK cytotox: HEK cell cytotoxicity, counter-screen for IDE inhibitors. 28% of 1,200 active. HEK293 cytotoxicity, ATP luminescence. shares compounds with IDE cell inh. inhibition, % at 5.59 µM; in the data active = inhibition above about 22%
IDE FP artifact: fluorescence interference counter-screen for IDE inhibitors; shares compounds with IDE cell inh; FP counterscreen for fluorescent artifacts, IDE probe project; IC50, µM; 30 tested, under 10 active; call rule not given here
Of the large screens only hits and unclear results are named; the others gave an inactive call (follow-up assays come after a bar, where shown). Shown are actives, neighbours in structure and some others; about 1.4% of the full set was active somewhere.

C=CCN1C=CC(=CC=C(C#N)C#N)C=C1	IDE cell inh 23.3 | IDE cell inh cf 40.8 | HEK cytotox inactive
CC1=NN(c2ccc(Cl)cc2)C(=O)C1C(c1cccc(O)c1)c1c(C)[nH]n(-c2ccc(Cl)cc2)c1=O (stereo unspecified)	none
O=c1c(Cl)c(NCc2ccccc2Cl)cnn1C12CC3CC(CC(C3)C1)C2	IDE cell inh 34.2 | IDE cell inh cf 18.7 | HEK cytotox 40.1
CN(C)c1cc[n+](CC(=O)c2ccc(-c3ccccc3)cc2)cc1	IDE cell inh 22 | IDE cell inh cf 23 | HEK cytotox 83
O=C(/C=C/c1ccccc1Cl)Nc1ccc(-c2nnc3n2CCCCC3)cc1	IDE cell inh 30.8 | IDE cell inh cf inactive | HEK cytotox inactive
CCCN1C=CC(=CC=C(C#N)C#N)C=C1	IDE cell inh 39.0, HDAC3 inh inconclusive | IDE cell inh cf 47.1 | HEK cytotox inactive
CC(C)(C)C(=O)/C=c1\s/c(=C\c2ccc(-c3ccc([N+](=O)[O-])cc3)o2)c(=O)n1CC(=O)NC(N)=O	IDE cell inh 22.3 | IDE cell inh cf 77.7 | HEK cytotox 26.4
Clc1ccc2[nH]c3c(NCC4CCCO4)ncnc3c2c1 (stereo unspecified)	IDE cell inh 38.2 (no result: Tb MetRS inh, IDE act) | IDE cell inh cf 16.8 | HEK cytotox 34.3
O=C(Nc1ccc(Nc2ccccc2)cc1)c1ccc(Cl)cc1Cl	none (no result: IDE act)
COc1cccc(NC(=O)CN(C)C(=O)c2ccc3[nH]c4c(c3c2)CC(C)CC4)c1 (stereo unspecified)	none (no result: Yeast superoxide, IDE cell inh, Efflux pump inh, HDAC3 inh)
COC(=O)c1ccccc1S(=O)(=O)N1CCC(NC(=O)C(Cc2cccc(OC)c2OC)NC(C)=O)CC1 (stereo unspecified)	none (no result: Yeast superoxide, IDE cell inh, Efflux pump inh, HDAC3 inh)
O=C(CN1CCN(c2ccccn2)CC1)Nc1cccc(S(=O)(=O)N2CCCC2)c1	none
c1ccc2c(c1)[nH]c1c(N3CCOCC3)ncnc12	IDE cell inh 18 | IDE cell inh cf inactive | HEK cytotox inactive
Cc1cnc(-c2nc3ccccc3n2C(C(=O)Nc2c(C)cccc2C)C2CC2)cn1 (stereo unspecified)	none (no result: Yeast superoxide, IDE cell inh, IDE act, Efflux pump inh, HDAC3 inh)
CC(C)(C)CC(=O)Nc1ccc(-c2nnc3n2CCCCC3)cc1	none
COc1ccccc1CNC(=O)Cn1c(=O)oc2cc(S(=O)(=O)N3CCCC3)ccc21	none
Nc1nc2ccc(Cl)cc2cc1C(=O)NCCCN1CCOCC1	none (no result: Yeast superoxide, IDE cell inh, IDE act, Efflux pump inh, HDAC3 inh)
COc1ccc(/C=C(/NC(=O)c2ccco2)C(=O)N2CCCCCC2)cc1OC	none (no result: HDAC3 inh)
COc1ccccc1N1C(=O)c2cccc3c(C(=O)O)ccc(c23)C1=O	none
O=c1oc2c3c4c(cc2c(C(F)(F)F)c1CCN1CCOCC1)CCCN4CCC3	IDE cell inh 37 | IDE cell inh cf 68 | HEK cytotox inactive
Clc1ccc(CN2C3=NCCCN3c3ccccc32)cc1Cl	none
COC(=O)C[C@H]1C=C[C@@H](NC(=O)Nc2c(C)noc2C)[C@@H](CO)O1	none (no result: Yeast superoxide, IDE cell inh, IDE act, Efflux pump inh, HDAC3 inh)
CCCN(CCC)C(=O)c1cc(S(=O)(=O)N2CCCCC2)c[nH]1	none
O=C(Nc1ccc(N2CCOCC2)c(Cl)c1)c1ccc(Cl)cc1	IDE cell inh 18 | IDE cell inh cf inactive | HEK cytotox inactive
CC(=O)N(C(C)=O)N1C(=O)c2cccc3c(N4CCOCC4)ccc(c23)C1=O	IDE cell inh 17 | IDE cell inh cf inactive | HEK cytotox inactive
Cc1ccc(S(=O)(=O)CC(=O)N2CCN(c3ccc([N+](=O)[O-])cc3)CC2)cc1	IDE cell inh 19.0 | IDE cell inh cf inactive | HEK cytotox 23.2
O=C(N/N=C/c1ccc(Cl)cc1Cl)c1cccc(N2CCCC2=O)c1	IDE cell inh 34 | IDE cell inh cf inactive | HEK cytotox inactive
CC(=O)N1C[C@H]2CON(C)[C@H]2C[C@H]1c1ccc(-c2ccc(C#N)cc2)cc1	none (no result: Yeast superoxide, IDE cell inh, IDE act, Efflux pump inh, HDAC3 inh)
Cc1ccc(CSCc2nc3ccccc3[nH]2)cc1	none (no result: Yeast superoxide, IDE cell inh, Efflux pump inh, HDAC3 inh)
CCN(CC)c1ccc(/C=C/C(=O)c2ccc(Br)cc2)cc1	IDE cell inh 163.2 | IDE cell inh cf 61.1 | HEK cytotox inactive
Cc1ccc(-c2nc3ccccc3[nH]2)cc1NC(=S)NC(=O)c1ccccc1Br	IDE cell inh 18 | IDE cell inh cf inactive | HEK cytotox 31
Clc1ccc(C[n+]2csc3ccccc32)cc1	IDE cell inh 19.6 | IDE cell inh cf inactive | HEK cytotox inactive
O=C(NCCN1CCOCC1)c1ccc(-c2ccccc2)cc1	IDE cell inh 19 | IDE cell inh cf inactive | HEK cytotox inactive
S=c1nc(NCc2ccc3c(c2)OCO3)c2ccccc2[nH]1	none (no result: IDE cell inh)
O=C1c2cccc3c(N4CCCCC4)ccc(c23)C(=O)N1c1ccccn1	IDE cell inh 75 | IDE cell inh cf 109 | HEK cytotox inactive
CCN1C(=O)c2cccc3c(N)ccc(c23)C1=O	IDE cell inh 23.8 | IDE cell inh cf 60.6 | HEK cytotox inactive
COc1cc(/C=C2\SC(N)=NC2=O)cc(Br)c1O	IDE cell inh 55 | IDE cell inh cf 70 | HEK cytotox inactive
Cc1c(C(=O)Nc2ccc(-c3nnc4n3CCCCC4)cc2)oc2c1ccc1ccccc12	IDE cell inh 22.7 | IDE cell inh cf inactive | HEK cytotox 39.4
O=C(Nc1cccc(C(F)(F)F)c1)c1csc(-c2ccncc2)n1	IDE cell inh 50 | IDE cell inh cf 29 | HEK cytotox inactive | IDE FP artifact inactive
Cc1[nH]c2ccccc2c1NC(=O)CN1CCN(C(=O)c2ccco2)CC1	none (no result: IDE act)
CC1(C)C(=O)Nc2ccccc2N1C(=O)COc1cc(Cl)ccc1Cl	none
COCCN(CCOC)S(=O)(=O)c1ccc(C(=O)Nc2nnc(C3CC3)o2)cc1	none
Cc1cc(C)c[n+](C(C)C(=O)c2ccc(-c3ccccc3)cc2)c1 (stereo unspecified)	IDE cell inh 17.2 | IDE cell inh cf inactive | HEK cytotox 70.5
Cc1ccc(O)c(C(=O)CC(=O)c2ccc(C(C)(C)C)cc2)c1	none
COc1ccc(/C=C/C(=O)NC(=S)Nc2ccc(S(=O)(=O)Nc3cc(C)on3)cc2)cc1	IDE cell inh 16 | IDE cell inh cf inactive | HEK cytotox inactive
CN1C(=O)CSc2ccc(NC(=O)NCCC3=CCCCC3)cc21	IDE cell inh 17 | IDE cell inh cf inactive | HEK cytotox inactive
C=CCC[C@H](Cc1ccc(F)cc1)C(=O)OC[C@@H](Cc1c[nH]c2ccccc12)NC(=O)[C@@H](CC=C)CC(=O)N[C@@H](CO)Cc1ccccc1	none
CCCCC(CC)CNC(=O)C1CC=CCC1C(=O)O (stereo unspecified)	none
Oc1c(N=Nc2ccccc2)sc2ccccc12	none
CN1CCN(C(c2ccccn2)c2cc(Cl)c3cccnc3c2O)CC1 (stereo unspecified)	none
Cc1cc(C(=O)NC2CC(C)(C)Cc3c2cnn3-c2cccc(F)c2)nn1C (stereo unspecified)	none
CC(=O)c1cccc(OCC(=O)N2CCN(c3ccc(C(F)(F)F)cn3)CC2)c1	IDE cell inh 22 (no result: HDAC3 inh) | IDE cell inh cf 19 | HEK cytotox inactive
O=C(CCc1nnc2ccc(NCc3ccccc3)nn12)NC1CCCC1	none
O=C(CCCOc1ccc(Cl)cc1Cl)NCc1ccncc1	IDE cell inh 24.3 | IDE cell inh cf inactive | HEK cytotox inactive
